According to ChEMBL document CHEMBL5678799 (Biochem J, 2009):
Active and inactive are the calls of the source. The calls are words filed in the database; no cut-off is given here.

What was measured:
[1] = tested on: MEF; experiment: Induction of cell cycle arrest in MEF cells assessed as accumulation at S phase at 100 nM incubated for 1 to 3 days by propidium iodide staining based flow cytometric analysis (reference value: 61.5 +/- 0.78%); type: toxicity; conditions: mouse, 0.1 µM, time 1-3 day
[2] = target: Serine/threonine-protein kinase mTOR (Mus musculus) (UniProt Q9JLN9); conditions: MEF, dose 100.0 nM, time 30.0 min
[3] = tested on: MEF; experiment: Induction of cell cycle arrest in MEF cells assessed as accumulation at G2 phase at 100 nM incubated for 1 to 3 days by propidium iodide staining based flow cytometric analysis (reference value: 15.4 +/- 2.04%); type: toxicity; conditions: mouse, 0.1 µM, time 1-3 day
[4] = tested on: MEF; experiment: Induction of cell cycle arrest in mLST8 knockout MEF cells assessed as accumulation at S phase at 100 nM incubated for 1 to 3 days by propidium iodide staining based flow cytometric analysis (reference value: 59.7 +/- 0.49%); type: toxicity; conditions: mouse, 0.1 µM, time 1-3 day
[5] = target: Serine/threonine-protein kinase mTOR (Homo sapiens) (UniProt P42345); conditions: HEK293, dose 100.0 nM, time 30.0 min
[6] = tested on: MEF; experiment: Induction of cell cycle arrest in MEF cells assessed as accumulation at G1 phase at 100 nM incubated for 1 to 3 days by propidium iodide staining based flow cytometric analysis (reference value: 21.4 +/- 1.7%); type: toxicity; conditions: mouse, 0.1 µM, time 1-3 day
[7] = tested on: MEF; experiment: Induction of cell cycle arrest in mLST8 knockout MEF cells assessed as accumulation at G1 phase at 100 nM incubated for 1 to 3 days by propidium iodide staining based flow cytometric analysis (reference value: 22.2 +/- 0.59%); type: toxicity; conditions: mouse, 0.1 µM, time 1-3 day
[8] = target: Serine/threonine-protein kinase mTOR (Mus musculus) (UniProt Q9JLN9); conditions: MEF, dose 100.0 nM, time 30.0 min; remark: listed apart in the source
[9] = target: Serine/threonine-protein kinase mTOR (Homo sapiens) (UniProt P42345); conditions: HEK293, dose 100.0 nM, time 30.0 min; remark: listed apart in the source
[10] = target: Serine/threonine-protein kinase mTOR (Mus musculus) (UniProt Q9JLN9); conditions: MEF, dose 100.0 nM, time 30.0 min; remark: listed apart in the source
[11] = target: Serine/threonine-protein kinase mTOR (Mus musculus) (UniProt Q9JLN9); conditions: MEF, dose 100.0 nM, time 30.0 min; remark: listed apart in the source
[12] = target: Serine/threonine-protein kinase mTOR (Mus musculus) (UniProt Q9JLN9); conditions: MEF, dose 100.0 nM, time 30.0 min; remark: listed apart in the source
[13] = target: Serine/threonine-protein kinase mTOR (Homo sapiens) (UniProt P42345); conditions: HeLa, dose 100.0 nM, time 30.0 min
[14] = tested on: MEF; experiment: Induction of cell cycle arrest in mLST8 knockout MEF cells assessed as accumulation at G2 phase at 100 nM incubated for 1 to 3 days by propidium iodide staining based flow cytometric analysis (reference value: 14.1 +/- 0.69%); type: toxicity; conditions: mouse, 0.1 µM, time 1-3 day
[15] = target: T1, Mitogen-activated protein kinase; ERK1/ERK2 (Homo sapiens) (UniProt P27361+P28482); experiment: Inhibition of ERK1/2 in serum starved/PMA-stimulated HEK293 cells assessed as reduction in RSK phosphorylation at S227 residues at 200 nM incubated for 30 mins by immunoblot analysis; type: cell-based
[16] = target: T1, Mitogen-activated protein kinase; ERK1/ERK2 (Homo sapiens); experiment: Inhibition of ERK1/2 in serum starved/PMA-stimulated HEK293 cells assessed as reduction in ERK1/2 phosphorylation at T202/Y204 residues at 200 nM incubated for 30 mins by immunoblot analysis; type: cell-based
[17] = target: T1, Mitogen-activated protein kinase; ERK1/ERK2 (Homo sapiens); experiment: Inhibition of ERK1/2 in serum starved/PMA-stimulated HEK293 cells assessed as reduction in RSK phosphorylation at T573 residues at 200 nM incubated for 30 mins by immunoblot analysis; type: cell-based
[18] = target: T1, Mitogen-activated protein kinase; ERK1/ERK2 (Homo sapiens); experiment: Inhibition of ERK1/2 in serum starved/PMA-stimulated HEK293 cells assessed as reduction in RSK activity at 200 nM using crosstide as substrate incubated for 30 mins in presence of [32P]-ATP by liquid-scintillation counting method; type: cell-based
[19] = target: T1, Mitogen-activated protein kinase; ERK1/ERK2 (Homo sapiens); experiment: Inhibition of ERK1/2 in serum starved/PMA-stimulated HEK293 cells assessed as reduction in RSK phosphorylation at S380 residues at 200 nM incubated for 30 mins by immunoblot analysis; type: cell-based
[20] = tested on: HeLa; experiment: Inhibition of PI3K/mTOR in human HeLa cells assessed as reduction in NDRG1 phosphorylation incubated ay 1 uM for 30 mins by immunoblot analysis; type: cell-based
Summary of the method: (§1)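 HeLa cells or wild-type/knockout MEFs cultured in 10% serum and treated 30 min with inhibitor. Lysed in Tris lysis buffer and extracts immunoblotted with an antibody to NDRG1 phosphorylated at Thr346/356/366. Three experiments.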

[21] = tested on: MEF; experiment: Inhibition of PI3K in serum starved Rictor knockout MEF cells assessed as reduction IGF1-stimulated AKT phosphorylation at Thr308 residue at 1 uM incubated for 20 mins by immunoblot analysis; type: cell-based; conditions: Mus musculus
Summary of the method: (§2)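 Wild-type, Rictor-, mLST8- or Sin1-knockout MEFs serum-deprived, pretreated 30 min with inhibitor, then stimulated with IGF-1 for 20 min. Lysates immunoblotted for Akt Thr308 phosphorylation. Three independent experiments.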

[22] = tested on: MEF; experiment: Inhibition of PI3K/mTOR in MEF cells assessed as reduction in NDRG1 phosphorylation incubated ay 1 uM for 30 mins by immunoblot analysis; type: cell-based; conditions: Mus musculus; summary of the method: as §1
[23] = tested on: MEF; experiment: Inhibition of PI3K in serum starved MEF cells assessed as reduction IGF1-stimulated AKT phosphorylation at Thr308 residue at 1 uM incubated for 20 mins by immunoblot analysis; type: cell-based; conditions: Mus musculus; summary of the method: as §2
[24] = tested on: MEF; experiment: Inhibition of PI3K in serum starved mLST8 knockout MEF cells assessed as reduction IGF1-stimulated AKT phosphorylation at Thr308 residue at 1 uM incubated for 20 mins by immunoblot analysis; type: cell-based; conditions: Mus musculus; summary of the method: as §2
[25] = tested on: MEF; experiment: Inhibition of PI3K in serum starved sin1 knockout MEF cells assessed as reduction IGF1-stimulated AKT phosphorylation at Thr308 residue at 1 uM incubated for 20 mins by immunoblot analysis; type: cell-based; conditions: Mus musculus; summary of the method: as §2
[26] = tested on: HEK293; experiment: Inhibition of PI3K in serum starved HEK293 cells expressing GST-tagged-AKT1 S473D mutant assessed as reduction in IGF1-stimulated AKT1 phosphorylation at Thr308 residue at 1 uM incubated for 20 mins by immunoblot analysis; type: cell-based; conditions: Homo sapiens
Summary of the method: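 HEK-293 cells transfected with wild-type or S473D GST–Akt1. At 24 h, serum-starved 16 h, pretreated 30 min with inhibitor, then stimulated with IGF-1 for 20 min. Lysates immunoblotted for Thr308 phosphorylation. Three separate experiments.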

[27] = tested on: HEK293; experiment: Inhibition of PI3K in IGF1-stimulated HEK293 cells assessed as reduction in IGF1-stimulated PtdIns(3,4,5)P3 production at 2 uM pre incubated for 30 mins followed by IGF1-stimulation for 10 mins; type: cell-based; conditions: Homo sapiens

T1 sequence (P27361 whole entry, looked up): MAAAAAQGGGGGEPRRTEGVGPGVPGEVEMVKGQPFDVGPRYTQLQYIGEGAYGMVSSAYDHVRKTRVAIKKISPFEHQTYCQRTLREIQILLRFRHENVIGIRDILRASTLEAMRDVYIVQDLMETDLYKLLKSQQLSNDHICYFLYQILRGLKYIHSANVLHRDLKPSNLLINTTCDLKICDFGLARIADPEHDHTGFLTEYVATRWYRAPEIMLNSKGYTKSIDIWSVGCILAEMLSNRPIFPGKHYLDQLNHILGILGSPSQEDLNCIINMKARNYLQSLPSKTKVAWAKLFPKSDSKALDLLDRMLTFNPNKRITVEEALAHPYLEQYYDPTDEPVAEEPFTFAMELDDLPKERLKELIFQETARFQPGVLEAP
T1 sequence (P28482 whole entry, looked up): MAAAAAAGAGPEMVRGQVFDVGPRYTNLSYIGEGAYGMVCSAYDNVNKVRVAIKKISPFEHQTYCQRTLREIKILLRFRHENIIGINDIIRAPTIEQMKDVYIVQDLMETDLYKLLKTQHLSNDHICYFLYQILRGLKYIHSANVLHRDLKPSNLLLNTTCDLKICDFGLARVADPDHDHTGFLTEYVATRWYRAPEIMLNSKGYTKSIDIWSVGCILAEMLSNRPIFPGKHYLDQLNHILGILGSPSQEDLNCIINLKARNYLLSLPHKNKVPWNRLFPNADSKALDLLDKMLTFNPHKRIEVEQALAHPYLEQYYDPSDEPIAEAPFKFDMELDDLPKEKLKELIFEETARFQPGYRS

For `CO[C@H]1C[C@@H]2CC[C@@H](C)[C@@](O)(O2)C(=O)C(=O)N2CCCC[C@H]2C(=O)O[C@H]([C@H](C)C[C@@H]2CC[C@@H](O)[C@H](OC)C2)CC(=O)[C@H](C)/C=C(\C)[C@@H](O)[C@@H](OC)C(=O)[C@H](C)C[C@H](C)/C=C/C=C/C=C/1C` [SIROLIMUS], the Activity [1] was 56.7%, the inhibition [2] was “Active” and the Activity [3] was 11.2%. The Activity [4] was 46.5%, the inhibition [5] was “Active” and the Activity [6] was 29.8%. For the same compound, the Activity [7] was 35.8%, the inhibition [8] was “Active” and the inhibition [9] was “Active”. For the same compound, the inhibition [10] was “Active”, the inhibition [11] was “inactive” and the inhibition [12] was “Active”. The inhibition [13] was “inactive” and the Activity [14] was 14.4%.

In the case of `O=C(NOCC(O)CO)c1ccc(F)c(F)c1Nc1ccc(I)cc1Cl` (configuration not stated), the inhibition [15] is reported as “Active”, the inhibition [16] is reported as “Active” and the inhibition [17] is reported as “Active”. The inhibition [18] was “Active” and the inhibition [19] was “Active”.

In the case of `Oc1cccc(-c2nc(N3CCOCC3)c3oc4ncccc4c3n2)c1`, the inhibition [20] is reported as “Active”, the inhibition [21] is reported as “Active” and the inhibition [22] is reported as “Active”. The inhibition [23] was “Active”, the inhibition [24] was “Active” and the inhibition [25] was “Active”. For the same compound, the inhibition [26] was “Active” and the inhibition [27] was “Active”.
